Data as given in ChEMBL document CHEMBL1126178, “Structure-activity study of hCGRP8-37, a calcitonin gene-related peptide receptor antagonist” (J Med Chem, 1992).

Tests used:
Cavia porcellus [1] = species: Cavia porcellus; experiment: Dose inhibiting the ionotropic response induced by hCGRP-alpha in guinea pig left atrium.; type: functional; details: Cardiac atrium
Outline: (§1)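 Atria were taken from male Hartley guinea pigs (350-400 g) and the prostatic vas deferens from male Sprague-Dawley rats (200-250 g). Tissues were mounted on platinum electrodes in oxygenated Krebs-Ringer at 37 °C and equilibrated 1 h at 0.5-1 g tension. Force-transducer responses were recorded to cumulative hCGRPα concentrations, with test peptide (1 µM) added 10 min before. Values are mean ± SE.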

Rattus norvegicus [2] = species: Rattus norvegicus; experiment: Dose inhibiting the twitch response induced by hCGRP-alpha in rat vas deferens.; type: functional; outline: as §1
Cavia porcellus [3] = species: Cavia porcellus; experiment: Dose inhibiting the ionotropic response induced by hCGRP-alpha in guinea pig right atrium.; type: functional; details: Cardiac atrium; outline: as §1
Cavia porcellus [4] = species: Cavia porcellus; experiment: Dose inhibiting the chronotropic response induced by hCGRP-alpha in guinea pig right atrium.; type: functional; details: Cardiac atrium; outline: as §1
Cavia porcellus [5] = species: Cavia porcellus; experiment: Dose inhibiting the chronotropic response induced by hCGRP-alpha in guinea pig right atrium relative to hCGRP(8-37).; type: functional, Cardiac atrium; parameters: unit not given here
Rattus norvegicus [6] = species: Rattus norvegicus; experiment: Dose inhibiting the twitch response induced by hCGRP-alpha in rat vas deferens relative to hCGRP(8-37).; type: functional; parameters: unit not given here
Cavia porcellus [7] = species: Cavia porcellus; experiment: Dose inhibiting the ionotropic response induced by hCGRP-alpha in guinea pig left atrium relative to hCGRP(8-37).; type: functional, Cardiac atrium; parameters: unit not given here
[8] = target: Calcitonin gene-related peptide type 1 receptor (Rattus norvegicus, UniProt Q63118); experiment: Binding affinity against [125I]-hCalcitonin gene-related peptide type alpha receptor binding sites in rat brain membrane; type: cell membranes
Cavia porcellus [9] = species: Cavia porcellus; experiment: Dose inhibiting the ionotropic response induced by hCGRP-alpha in guinea pig right atrium relative to hCGRP(8-37).; type: functional, Cardiac atrium; parameters: unit not given here

Calcitonin gene-related peptide type 1 receptor, sequence (Q63118 whole entry): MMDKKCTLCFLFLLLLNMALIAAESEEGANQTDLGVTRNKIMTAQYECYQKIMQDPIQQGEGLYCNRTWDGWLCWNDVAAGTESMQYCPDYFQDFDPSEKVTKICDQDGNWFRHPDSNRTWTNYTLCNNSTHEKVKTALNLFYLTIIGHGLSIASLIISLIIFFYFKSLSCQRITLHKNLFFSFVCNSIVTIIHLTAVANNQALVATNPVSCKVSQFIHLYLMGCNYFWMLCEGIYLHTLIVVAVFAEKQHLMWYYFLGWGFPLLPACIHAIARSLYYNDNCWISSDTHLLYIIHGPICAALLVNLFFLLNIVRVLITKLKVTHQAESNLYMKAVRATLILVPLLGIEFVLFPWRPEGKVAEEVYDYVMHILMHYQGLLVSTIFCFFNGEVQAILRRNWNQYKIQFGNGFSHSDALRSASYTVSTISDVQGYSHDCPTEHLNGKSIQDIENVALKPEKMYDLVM

Compound | EC50 (Cavia porcellus [1]) [nM] | EC50 (Rattus norvegicus [2]) [nM] | EC50 (Cavia porcellus [3]) [nM] | EC50 (Cavia porcellus [4]) [nM] | Relative potency (Cavia porcellus [5]) | Relative potency (Rattus norvegicus [6]) | Relative potency (Cavia porcellus [7]) | IC50 [8] [nM] | Relative potency (Cavia porcellus [9])
CC(C)C[C@H](NC(=O)CNC(=O)[C@H](C)NC(=O)[C@H](CC(C)C)NC(=O)[C@H](CCCN=C(N)N)NC(=O)[C@H](Cc1c[nH]cn1)NC(=O)[C@@H](NC(=O)[C@@H](NC(=O)[C@@H]1CSSC[C@H](NC(=O)[C@H](C)N)C(=O)N[C@@H](CC(=O)O)C(=O)N[C@@H]([C@@H](C)O)C(=O)N[C@@H](C)C(=O)N[C@@H]([C@@H](C)O)C(=O)N1)C(C)C)[C@@H](C)O)C(=O)N[C@@H](CC(C)C)C(=O)N[C@@H](CO)C(=O)N[C@@H](CCCN=C(N)N)C(=O)N[C@@H](CO)C(=O)NCC(=O)NCC(=O)N[C@H](C(=O)N[C@H](C(=O)N[C@@H](CCCCN)C(=O)N[C@@H](CC(N)=O)C(=O)N[C@@H](CC(N)=O)C(=O)N[C@@H](Cc1ccccc1)C(=O)N[C@H](C(=O)N1CCC[C@H]1C(=O)N[C@H](C(=O)N[C@@H](CC(N)=O)C(=O)N[C@H](C(=O)NCC(=O)N[C@@H](CO)C(=O)N[C@@H](CCCCN)C(=O)N[C@@H](C)C(=O)N[C@@H](Cc1ccccc1)C(N)=O)C(C)C)[C@@H](C)O)C(C)C)C(C)C)C(C)C | 8.7 | 1.4 | 7.9 | 19 |  |  |  |  | 
CC(C)C[C@H](NC(=O)CNC(=O)[C@H](C)NC(=O)[C@H](CC(C)C)NC(=O)[C@@H](N)CCCN=C(N)N)C(=O)N[C@@H](CC(C)C)C(=O)N[C@@H](CO)C(=O)N[C@@H](CCCN=C(N)N)C(=O)N[C@@H](CO)C(=O)NCC(=O)NCC(=O)N[C@H](C(=O)N[C@H](C(=O)N[C@@H](CCCCN)C(=O)N[C@@H](CC(N)=O)C(=O)N[C@@H](CC(N)=O)C(=O)N[C@@H](Cc1ccccc1)C(=O)N[C@H](C(=O)N1CCC[C@H]1C(=O)N[C@H](C(=O)N[C@@H](CC(N)=O)C(=O)N[C@H](C(=O)NCC(=O)N[C@@H](CO)C(=O)N[C@@H](CCCCN)C(=O)N[C@@H](C)C(=O)N[C@@H](Cc1ccccc1)C(N)=O)C(C)C)[C@@H](C)O)C(C)C)C(C)C)C(C)C | 30 | 1.4 | 89 | 65 |  |  |  |  | 
CC(C)C[C@H](NC(=O)CNC(=O)[C@H](C)NC(=O)[C@H](CC(C)C)NC(=O)[C@H](CCCN=C(N)N)NC(=O)[C@H](Cc1c[nH]cn1)NC(=O)[C@@H](N)[C@@H](C)O)C(=O)N[C@@H](CC(C)C)C(=O)N[C@@H](CO)C(=O)N[C@@H](CCCN=C(N)N)C(=O)N[C@@H](CO)C(=O)NCC(=O)NCC(=O)N[C@H](C(=O)N[C@H](C(=O)N[C@@H](CCCCN)C(=O)N[C@@H](CC(N)=O)C(=O)N[C@@H](CC(N)=O)C(=O)N[C@@H](Cc1ccccc1)C(=O)N[C@H](C(=O)N1CCC[C@H]1C(=O)N[C@H](C(=O)N[C@@H](CC(N)=O)C(=O)N[C@H](C(=O)NCC(=O)N[C@@H](CO)C(=O)N[C@@H](CCCCN)C(=O)N[C@@H](C)C(=O)N[C@@H](Cc1ccccc1)C(N)=O)C(C)C)[C@@H](C)O)C(C)C)C(C)C)C(C)C | 215 | 7.6 | 225 | 180 |  |  |  |  | 
CC(C)C[C@H](NC(=O)CNC(=O)[C@H](C)NC(=O)[C@H](CC(C)C)NC(=O)[C@H](CCCNC(=N)N)NC(=O)[C@H](Cc1cnc[nH]1)NC(=O)[C@@H](NC(=O)[C@@H](N)C(C)C)[C@@H](C)O)C(=O)N[C@@H](CC(C)C)C(=O)N[C@@H](CO)C(=O)N[C@@H](CCCNC(=N)N)C(=O)N[C@@H](CO)C(=O)NCC(=O)NCC(=O)N[C@H](C(=O)N[C@H](C(=O)N[C@@H](CCCCN)C(=O)N[C@@H](CC(N)=O)C(=O)N[C@@H](CC(N)=O)C(=O)N[C@@H](Cc1ccccc1)C(=O)N[C@H](C(=O)N1CCC[C@H]1C(=O)N[C@H](C(=O)N[C@@H](CC(N)=O)C(=O)N[C@H](C(=O)NCC(=O)N[C@@H](CO)C(=O)N[C@@H](CCCCN)C(=O)N[C@@H](C)C(=O)N[C@@H](Cc1ccccc1)C(N)=O)C(C)C)[C@@H](C)O)C(C)C)C(C)C)C(C)C | 194 | 6.7 | 267 | 290 |  |  |  |  | 
H-VTHRAAGLLSRSGGVVKNNFVPTNVGSKAF-NH2 | 89 | 2.2 | 116 | 116 | 40 | 33 | 46 | 22 | 43
CC(C)C[C@H](NC(=O)CNC(=O)[C@H](C)NC(=O)[C@H](CC(C)C)NC(=O)[C@H](CCCN=C(N)N)NC(=O)[C@H](Cc1c[nH]cn1)NC(=O)[C@H](C)NC(=O)[C@@H](N)C(C)C)C(=O)N[C@@H](CC(C)C)C(=O)N[C@@H](CO)C(=O)N[C@@H](CCCN=C(N)N)C(=O)N[C@@H](CO)C(=O)NCC(=O)NCC(=O)N[C@H](C(=O)N[C@H](C(=O)N[C@@H](CCCCN)C(=O)N[C@@H](CC(N)=O)C(=O)N[C@@H](CC(N)=O)C(=O)N[C@@H](Cc1ccccc1)C(=O)N[C@H](C(=O)N1CCC[C@H]1C(=O)N[C@H](C(=O)N[C@@H](CC(N)=O)C(=O)N[C@H](C(=O)NCC(=O)N[C@@H](CO)C(=O)N[C@@H](CCCCN)C(=O)N[C@@H](C)C(=O)N[C@@H](Cc1ccccc1)C(N)=O)C(C)C)[C@@H](C)O)C(C)C)C(C)C)C(C)C | 117 | 2.4 | 193 | 238 | 82 | 36 | 60 | 6.8 | 72
H-VTHALAGLLSRSGGVVKNNFVPTNVGSKAF-NH2 | 58 | 3.1 | 106 | 83 | 29 | 46 | 30 | 33 | 40
CC(C)C[C@H](NC(=O)CNC(=O)[C@H](C)NC(=O)[C@H](CC(C)C)NC(=O)[C@H](CCCN=C(N)N)NC(=O)[C@@H](N)Cc1c[nH]cn1)C(=O)N[C@@H](CC(C)C)C(=O)N[C@@H](CO)C(=O)N[C@@H](CCCN=C(N)N)C(=O)N[C@@H](CO)C(=O)NCC(=O)NCC(=O)N[C@H](C(=O)N[C@H](C(=O)N[C@@H](CCCCN)C(=O)N[C@@H](CC(N)=O)C(=O)N[C@@H](CC(N)=O)C(=O)N[C@@H](Cc1ccccc1)C(=O)N[C@H](C(=O)N1CCC[C@H]1C(=O)N[C@H](C(=O)N[C@@H](CC(N)=O)C(=O)N[C@H](C(=O)NCC(=O)N[C@@H](CO)C(=O)N[C@@H](CCCCN)C(=O)N[C@@H](C)C(=O)N[C@@H](Cc1ccccc1)C(N)=O)C(C)C)[C@@H](C)O)C(C)C)C(C)C)C(C)C | 65 | 3.2 | 114 | 77 | 27 | 48 | 34 | 10 | 43
CC(C)C[C@H](NC(=O)CNC(=O)[C@H](C)NC(=O)[C@H](CC(C)C)NC(=O)[C@H](CCCN=C(N)N)NC(=O)[C@H](C)NC(=O)[C@@H](NC(=O)[C@@H](N)C(C)C)[C@@H](C)O)C(=O)N[C@@H](CC(C)C)C(=O)N[C@@H](CO)C(=O)N[C@@H](CCCN=C(N)N)C(=O)N[C@@H](CO)C(=O)NCC(=O)NCC(=O)N[C@H](C(=O)N[C@H](C(=O)N[C@@H](CCCCN)C(=O)N[C@@H](CC(N)=O)C(=O)N[C@@H](CC(N)=O)C(=O)N[C@@H](Cc1ccccc1)C(=O)N[C@H](C(=O)N1CCC[C@H]1C(=O)N[C@H](C(=O)N[C@@H](CC(N)=O)C(=O)N[C@H](C(=O)NCC(=O)N[C@@H](CO)C(=O)N[C@@H](CCCCN)C(=O)N[C@@H](C)C(=O)N[C@@H](Cc1ccccc1)C(N)=O)C(C)C)[C@@H](C)O)C(C)C)C(C)C)C(C)C | 95 | 3.2 | 179 | 129 |  |  |  |  | 
